Assay results as given in ChEMBL document CHEMBL4819149, “A facile reaction to access novel structural sulfonyl-hybridized imidazolyl ethanols as potential DNA-targeting antibacterial agents” (Bioorg Med Chem Lett, 2021).
In brackets after ≈: the same amount, converted by molar mass. Activity calls are given as the source filed them. The rule behind the calls is not given here.

What was measured:
Staphylococcus aureus [1] = test: Antibacterial activity against methicillin-resistant Staphylococcus aureus assessed as bacterial growth inhibition by broth microdilution method; type: functional
Method in brief: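 MIC read by micro broth dilution; values given in μg/mL.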

Enterococcus faecalis [2] = test: Antibacterial activity against Enterococcus faecalis assessed as bacterial growth inhibition by broth microdilution method; type: functional
Method in brief: (§1)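 MIC values reported in µg/mL, determined by broth microdilution in microdilution plates.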

Staphylococcus aureus [3] = test: Antibacterial activity against Staphylococcus aureus assessed as bacterial growth inhibition by broth microdilution method; type: functional; method in brief: as §1
Staphylococcus aureus [4] = test: Antibacterial activity against Staphylococcus aureus ATCC 25923 assessed as bacterial growth inhibition by broth microdilution method; type: functional; method in brief: as §1
Staphylococcus aureus [5] = test: Antibacterial activity against Staphylococcus aureus ATCC 29213 assessed as bacterial growth inhibition by broth microdilution method; type: functional; method in brief: as §1
Klebsiella pneumoniae = test: Antibacterial activity against Klebsiella pneumonia assessed as bacterial growth inhibition by broth microdilution method; type: functional; method in brief: as §1
Pseudomonas aeruginosa [6] = test: Antibacterial activity against Pseudomonas aeruginosa ATCC 27853 assessed as bacterial growth inhibition by broth microdilution method; type: functional; method in brief: as §1
Pseudomonas aeruginosa [7] = test: Antibacterial activity against Pseudomonas aeruginosa assessed as bacterial growth inhibition by broth microdilution method; type: functional; method in brief: as §1
Acinetobacter baumannii = test: Antibacterial activity against Acinetobacter baumannii assessed as bacterial growth inhibition by broth microdilution method; type: functional; method in brief: as §1
Escherichia coli [8] = test: Antibacterial activity against Escherichia coli assessed as bacterial growth inhibition by broth microdilution method; type: functional; method in brief: as §1
Escherichia coli [9] = test: Antibacterial activity against Escherichia coli ATCC 25922 assessed as bacterial growth inhibition by broth microdilution method; type: functional; method in brief: as §1
Staphylococcus aureus [10] = test: Antibacterial activity against methicillin-resistant Staphylococcus aureus measured after 13 passages by broth microdilution method; type: functional, organism-based
DNA [11] = test: Binding affinity to DNA (unknown origin) assessed as hypochromic shift by UV-vis spectrophotometric analysis; type: nucleic-acid assay
Method in brief: (§2)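 DNA UV-vis absorption spectra were recorded with increasing test compound concentration, following the 260 nm peak intensity and position. Hypochromism was judged by comparing the summed absorbance of free DNA and free compound with the measured absorbance of the compound-DNA complex.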

Calf thymus DNA = test: Binding affinity to calf thymus DNA assessed as DNA intercalation by competitive neutral red dye displacement based UV-Vis absorbance analysis; conditions: Bos taurus
Method in brief: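 Neutral red (NR) competition: absorbance around 530 nm was followed with test compound and increasing calf thymus DNA, compared against free NR titrated with increasing calf thymus DNA.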

DNA [12] = test: Binding affinity to methicillin-resistant Staphylococcus aureus DNA assessed as DNA intercalation by competitive neutral red dye displacement based UV-Vis absorbance analysis; type: nucleic-acid assay
[13] = Cytotoxicity against human […] assessed as reduction in cell viability at 100 ug/ml by MTT assay; type: cell-based; conditions: dose 100 µg/ml
Method in brief: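 Endothelial […] were exposed to a range of compound concentrations up to 100 µg/mL, and viability was read by MTT assay.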

Staphylococcus aureus [14] = test: Potency index, ratio of sulfathiazole MIC to test compound MIC for methicillin-resistant Staphylococcus aureus assessed as bacterial growth inhibition by broth microdilution method; type: functional
Staphylococcus aureus [15] = test: Potency index, ratio of norfloxacin MIC to test compound MIC for methicillin-resistant Staphylococcus aureus assessed as bacterial growth inhibition by broth microdilution method; type: functional
Enterococcus faecalis [16] = test: Potency index, ratio of sulfathiazole MIC to test compound MIC for Enterococcus faecalis assessed as bacterial growth inhibition by broth microdilution method; type: functional
DNA [17] = test: Binding affinity to DNA (unknown origin) assessed as increase in maximum absorption peak of DNA at 260 nm by UV-vis spectrophotometric analysis; type: nucleic-acid assay; method in brief: as §2
DNA [18] = test: Binding affinity to DNA (unknown origin) assessed as red shift in absorption maxima by UV-vis spectrophotometric analysis; type: nucleic-acid assay; method in brief: as §2

Work on `CCn1cc(C(=O)O)c(=O)c2cc(F)c(N3CCNCC3)cc21` [NORFLOXACIN] yielded an MIC (Staphylococcus aureus [1]) of 8 µg/mL (≈ 25.1 µM), an MIC (Enterococcus faecalis [2]) of 256 µg/mL (≈ 802 µM) and an MIC (Staphylococcus aureus [3]) of 8 µg/mL (≈ 25.1 µM). For the same compound, the MIC (Staphylococcus aureus [4]) was 1 µg/mL (≈ 3.13 µM), the MIC (Staphylococcus aureus [5]) was 1 µg/mL (≈ 3.13 µM) and the MIC (Klebsiella pneumoniae) was 256 µg/mL (≈ 802 µM). The MIC (Pseudomonas aeruginosa [6]) was 16 µg/mL (≈ 50.1 µM), the MIC (Pseudomonas aeruginosa [7]) was 256 µg/mL (≈ 802 µM) and the MIC (Acinetobacter baumannii) was 8 µg/mL (≈ 25.1 µM). The MIC (Escherichia coli [8]) was 512 µg/mL (≈ 1600 µM), the MIC (Escherichia coli [9]) was 512 µg/mL (≈ 1600 µM) and the Activity (Staphylococcus aureus [10]) was “inactive”.
`CCc1nc(C)cn1C(CO)CS(=O)(=O)c1ccc(NC(C)=O)cc1` (stereo not drawn) showed an MIC (Staphylococcus aureus [1]) of 4 µg/mL (≈ 10.9 µM), an MIC (Enterococcus faecalis [2]) of 16 µg/mL (≈ 43.8 µM) and an MIC (Staphylococcus aureus [3]) of 64 µg/mL (≈ 175 µM). It also gave an MIC (Staphylococcus aureus [4]) of 128 µg/mL (≈ 350 µM), an MIC (Staphylococcus aureus [5]) of 32 µg/mL (≈ 87.6 µM) and an MIC (Klebsiella pneumoniae) of 128 µg/mL (≈ 350 µM). It also gave an MIC (Pseudomonas aeruginosa [6]) of 32 µg/mL (≈ 87.6 µM), an MIC (Pseudomonas aeruginosa [7]) of 128 µg/mL (≈ 350 µM) and an MIC (Acinetobacter baumannii) of 64 µg/mL (≈ 175 µM). The MIC (Escherichia coli [8]) was 64 µg/mL (≈ 175 µM), the MIC (Escherichia coli [9]) was 32 µg/mL (≈ 87.6 µM) and the Activity (DNA [11]) was “Active”. The Activity (Calf thymus DNA) was “inactive”, the Activity (DNA [12]) was “Active” and the Activity [13] was “Non-Toxic”. The Activity (Staphylococcus aureus [10]) was “Active”, the Ratio (Staphylococcus aureus [14]) was 16 and the Ratio (Staphylococcus aureus [15]) was 2. The Ratio (Enterococcus faecalis [16]) was 32, the Activity (DNA [17]) was “Active” and the Activity (DNA [18]) was “Active”.
`CC(=O)Nc1ccc(S(=O)(=O)CC(CO)n2cnc(I)c2)cc1` (stereo not drawn) showed an MIC (Staphylococcus aureus [1]) of 32 µg/mL (≈ 71.2 µM), an MIC (Enterococcus faecalis [2]) of 64 µg/mL (≈ 142 µM) and an MIC (Staphylococcus aureus [3]) of 64 µg/mL (≈ 142 µM). It also gave an MIC (Staphylococcus aureus [4]) of 64 µg/mL (≈ 142 µM), an MIC (Staphylococcus aureus [5]) of 64 µg/mL (≈ 142 µM) and an MIC (Klebsiella pneumoniae) of 64 µg/mL (≈ 142 µM). For the same compound, the MIC (Pseudomonas aeruginosa [6]) was 32 µg/mL (≈ 71.2 µM), the MIC (Pseudomonas aeruginosa [7]) was 32 µg/mL (≈ 71.2 µM) and the MIC (Acinetobacter baumannii) was 32 µg/mL (≈ 71.2 µM). It also gave an MIC (Escherichia coli [8]) of 128 µg/mL (≈ 285 µM) and an MIC (Escherichia coli [9]) of 32 µg/mL (≈ 71.2 µM).
Work on `Nc1ccc(S(=O)(=O)Nc2nccs2)cc1` [SULFATHIAZOLE] yielded an MIC (Staphylococcus aureus [1]) of 64 µg/mL (≈ 251 µM), an MIC (Enterococcus faecalis [2]) of 512 µg/mL (≈ 2010 µM) and an MIC (Staphylococcus aureus [3]) of 512 µg/mL (≈ 2010 µM). For the same compound, the MIC (Staphylococcus aureus [4]) was 512 µg/mL (≈ 2010 µM), the MIC (Staphylococcus aureus [5]) was 512 µg/mL (≈ 2010 µM) and the MIC (Klebsiella pneumoniae) was 128 µg/mL (≈ 501 µM). For the same compound, the MIC (Pseudomonas aeruginosa [6]) was 512 µg/mL (≈ 2010 µM), the MIC (Pseudomonas aeruginosa [7]) was 128 µg/mL (≈ 501 µM) and the MIC (Acinetobacter baumannii) was 64 µg/mL (≈ 251 µM). The MIC (Escherichia coli [8]) was 256 µg/mL (≈ 1000 µM), the MIC (Escherichia coli [9]) was 128 µg/mL (≈ 501 µM) and the Activity (Staphylococcus aureus [10]) was “inactive”.
For `CC(=O)Nc1ccc(S(=O)(=O)CC(CO)n2cnc(Br)c2)cc1` (stereo not drawn), the MIC (Staphylococcus aureus [1]) was 8 µg/mL (≈ 19.9 µM), the MIC (Enterococcus faecalis [2]) was 8 µg/mL (≈ 19.9 µM) and the MIC (Staphylococcus aureus [3]) was 64 µg/mL (≈ 159 µM). The MIC (Staphylococcus aureus [4]) was 64 µg/mL (≈ 159 µM), the MIC (Staphylococcus aureus [5]) was 32 µg/mL (≈ 79.5 µM) and the MIC (Klebsiella pneumoniae) was 256 µg/mL (≈ 636 µM). For the same compound, the MIC (Pseudomonas aeruginosa [6]) was 32 µg/mL (≈ 79.5 µM), the MIC (Pseudomonas aeruginosa [7]) was 256 µg/mL (≈ 636 µM) and the MIC (Acinetobacter baumannii) was 64 µg/mL (≈ 159 µM). It also gave an MIC (Escherichia coli [8]) of 64 µg/mL (≈ 159 µM) and an MIC (Escherichia coli [9]) of 32 µg/mL (≈ 79.5 µM).
With `Cc1cn(C(CO)CS(=O)(=O)c2ccc(N)cc2)cn1` (stereo not drawn) the MIC (Staphylococcus aureus [1]) was 8 µg/mL (≈ 27.1 µM), the MIC (Enterococcus faecalis [2]) was 16 µg/mL (≈ 54.2 µM) and the MIC (Staphylococcus aureus [3]) was 64 µg/mL (≈ 217 µM). It also gave an MIC (Staphylococcus aureus [4]) of 32 µg/mL (≈ 108 µM), an MIC (Staphylococcus aureus [5]) of 64 µg/mL (≈ 217 µM) and an MIC (Klebsiella pneumoniae) of 32 µg/mL (≈ 108 µM). The MIC (Pseudomonas aeruginosa [6]) was 32 µg/mL (≈ 108 µM), the MIC (Pseudomonas aeruginosa [7]) was 128 µg/mL (≈ 433 µM) and the MIC (Acinetobacter baumannii) was 16 µg/mL (≈ 54.2 µM). It also gave an MIC (Escherichia coli [8]) of 64 µg/mL (≈ 217 µM) and an MIC (Escherichia coli [9]) of 64 µg/mL (≈ 217 µM).
